Measurements reported in ChEMBL document CHEMBL1122299, “Potential cerebral perfusion agents: synthesis and evaluation of a radioiodinated vinylalkylbarbituric acid analogue” (J Med Chem, 1983).
Activity calls are given as the source filed them. The calls are words filed in the database; no cut-off is given here.

What was measured:
[1] = In vivo deiodination was determined; Resistant; assay type: functional, organism-based
Outline: (§1)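 Female Fischer 344 rats (10–12 weeks, 170–200 g, food and water ad libitum) received 7.95 μCi of the 125I-labeled barbiturate (sp act ~155 mCi/mmol) in filtered pH 7.4 phosphate buffer via lateral tail vein under ether anesthesia. Four rats per time point were killed at 2 min to 1 day. Thyroid and other organs were excised, rinsed, blotted, weighed and gamma-counted as % injected dose/g.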

[2] = species on record: Rattus norvegicus; assay: Uptake in the thyroid or any of the other tissues tested in rats; NS- No significant activity; assay type: functional, organism-based; settings: Thyroid gland; outline: as §1

With CCOC(=O)C(CC)(CCC/C=C/I)C(=O)O (configuration not stated) the Activity [1] was “Resistant” and the Activity [2] was “inactive”.
